# Results: ChEMBL document CHEMBL1125917, “Synthesis of halogen-substituted 1,5-benzothiazepine derivatives and their vasodilating and hypotensive activities” (1991)
# Legend:
# [1] = system: Canis familiaris; test: Antihypertensive activity by the increase in the vertebral blood flow in anesthetized dogs expressed as duration of half of the maximum change in blood flow.; assay type: functional, Canis lupus familiaris
# How it was run: (§1)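 Anesthetized dogs; compounds given intraarterially. Vertebral blood flow recorded, and a dose-response curve built from peak responses. Potency given as ratio to diltiazem, calculated from the dose-response curves. Half duration is the time, in minutes, that blood flow stays at one-half of the maximum change.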
# [2] = species on record: Canis familiaris; test: Antihypertensive activity expressed as the ratio of the potency evaluated by increased vertebral blood flow (VBF) to that of diltiazem.; assay type: functional, Canis lupus familiaris; how it was run: as §1
# [3] = species on record: Cavia porcellus; test: Increase in the coronary blood flow (CBF) was determined in isolated guinea pig heart at a dose of 100 ug/heart; assay type: functional
# How it was run: (§2)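 Hartley guinea pig hearts perfused by the Langendorff method with modified Locke-Ringer solution containing defibrinated rabbit blood, at 40 cm H2O and 29 ± 1 °C. Compounds in saline injected into the aortic cannula at 3, 10, 30 or 100 μg/heart. Coronary flow measured by drop counter; graded by the lowest dose giving an increase of at least 0.5 mL/min.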
# [4] = system: Rattus norvegicus; test: Change in blood pressure in spontaneously hypertensive rats 1 hr following 30 mg/kg p.o.; assay type: functional; details: route oral
# How it was run: (§3)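 Male spontaneously hypertensive rats, fasted 20 h. Compounds dissolved in deionized water and given orally (30 mg/kg; some at 100 mg/kg). Blood pressure measured by tail-cuff in conscious animals. Change (mmHg) taken from the predosing value at 1 and 4 h, or 1 and 5 h, after dosing. N = 3-6.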
# [5] = system: Rattus norvegicus; test: Hypotensive activity in SHR (spontaneously hypertensive rats) expressed as change in blood pressure(mmHg) after 4 hr dosing at a concentration of 30 mg/kg; assay type: functional; how it was run: as §3
# [6] = species on record: Cavia porcellus; test: Increase in the coronary blood flow (CBF) was determined in isolated guinea pig heart at a dose of 30 ug/heart; assay type: functional, Artery; how it was run: as §2
compound,measurement,setting,value
CCN(C)CCN1C(=O)C(OC(C)=O)C(c2ccc(OC)cc2)Sc2cc(Cl)ccc21 (stereo in doubt; 2o),Half duration,[1],60 min
same,Potency ratio,[2],0.74
COc1ccc(C2Sc3cc(F)ccc3N(CCN(C)C)C(=O)C2OC(C)=O)cc1.Cl (stereo not drawn),Half duration,[1],71 min
same,Potency ratio,[2],0.37
same,Increase in CBF,[3],>0.5 mL/min
same,Change in blood pressure,[4],-64 delta mmHg
same,Change in blood pressure,[5],-50 delta mmHg
Cc1ccc(C2Sc3cc(Cl)ccc3N(CCN(C)C)C(=O)C2OC(=O)c2ccc([N+](=O)[O-])cc2Cl)cc1 (stereo not drawn),Half duration,[1],156 min
same,Potency ratio,[2],0.05
CC(=O)OC1C(=O)N(CCN(C)C)c2ccc(Cl)cc2SC1c1ccc(C)cc1 (stereo not drawn),Half duration,[1],61 min
same,Potency ratio,[2],0.37
COc1ccc(C2Sc3cccc(Cl)c3N(CCN(C)C)C(=O)C2OC(C)=O)cc1.Cl (stereo not drawn),Half duration,[1],53 min
same,Potency ratio,[2],0.62
same,Increase in CBF,[3],>0.5 mL/min
same,Change in blood pressure,[4],-22 delta mmHg
same,Change in blood pressure,[5],-13.7 delta mmHg
COc1ccc(C2Sc3c(ccc(Cl)c3Cl)N(CCN(C)C)C(=O)C2OC(C)=O)cc1.Cl (stereo not drawn),Half duration,[1],156 min
same,Potency ratio,[2],0.35
same,Increase in CBF,[3],>0.5 mL/min
COc1ccc(C2Sc3cc(F)ccc3N(CCN(C)C)C(=O)C2OC(=O)c2ccc([N+](=O)[O-])cc2)cc1 (stereo not drawn),Half duration,[1],48 min
same,Potency ratio,[2],0.35
same,Increase in CBF,[6],>0.5 mL/min
Cc1ccc(C2Sc3cc(Cl)ccc3N(CCN(C)C)C(=O)C2OC(=O)c2ccc([N+](=O)[O-])cc2)cc1 (stereo not drawn),Half duration,[1],84 min
same,Potency ratio,[2],0.08
"COc1ccc(C2Sc3c(Cl)cccc3N(CCN(C)C)C(=O)C2OC(C)=O)cc1.Cl (single isomer, unassigned; (-))",Half duration,[1],22 min
same,Potency ratio,[2],0.06
same,Increase in CBF,[3],<0.5 mL/min
CCN(CC)CCN1C(=O)C(OC(C)=O)C(c2ccc(OC)cc2)Sc2cc(Cl)ccc21 (stereo not drawn),Half duration,[1],48 min
same,Potency ratio,[2],0.55
same,Increase in CBF,[3],>0.5 mL/min
COc1ccc(C2Sc3c(Cl)cccc3N(CCN(C)C)C(=O)C2O)cc1.Cl (stereo not drawn),Half duration,[1],52 min
same,Potency ratio,[2],0.91
same,Increase in CBF,[6],>0.5 mL/min
Cc1ccc(C2Sc3cc(Cl)ccc3N(CCN(C)C)C(=O)C2OC(=O)c2ccc(Cl)cc2[N+](=O)[O-])cc1 (stereo not drawn),Half duration,[1],140 min
same,Potency ratio,[2],0.02
"COc1ccc(C2Sc3cc(Cl)ccc3N(CCN(C)C)C(=O)C2O)cc1 (single isomer, unassigned; (+))",Half duration,[1],46 min
same,Potency ratio,[2],0.94
same,Increase in CBF,[3],>0.5 mL/min
same,Change in blood pressure,[4]; 30 mg/kg,-13.3 delta mmHg
same,Change in blood pressure,[5]; 30 mg/kg,-51.7 delta mmHg
"C=CCN(C)CCN1C(=O)C(O)C(c2ccc(OC)cc2)Sc2cc(Cl)ccc21 (single isomer, unassigned; (+))",Half duration,[1],34 min
same,Potency ratio,[2],0.23
COc1ccc(C2Sc3c(F)cccc3N(CCN(C)C)C(=O)C2O)cc1.Cl (stereo not drawn),Half duration,[1],33 min
same,Potency ratio,[2],0.14
same,Increase in CBF,[3],>0.5 mL/min
Cc1ccc(C2Sc3cc(Cl)ccc3N(CCN(C)C)C(=O)C2O)cc1 (stereo not drawn),Half duration,[1],31 min
same,Potency ratio,[2],0.52
COc1ccc(C2Sc3cc(Cl)ccc3N(CCN(C)C)C(=O)C2OC(=O)c2ccc(C)cc2)cc1 (stereo not drawn),Half duration,[1],140 min
same,Potency ratio,[2],0.33
COc1ccc(C2Sc3cc(Cl)c(Cl)cc3N(CCN(C)C)C(=O)C2OC(C)=O)cc1.Cl (stereo not drawn),Half duration,[1],53 min
same,Potency ratio,[2],0.51
same,Increase in CBF,[6],>0.5 mL/min
COc1ccc(C2Sc3cc(Cl)ccc3N(CCN(C)C)C(=O)C2OC(=O)c2ccc([N+](=O)[O-])cc2)cc1 (stereo not drawn),Half duration,[1],75 min
same,Potency ratio,[2],0.05
same,Increase in CBF,[3],>0.5 mL/min
"COc1ccc(C2Sc3c(Cl)cccc3N(CCN(C)C)C(=O)C2OC(C)=O)cc1.Cl (single isomer, unassigned; (+))",Half duration,[1],74 min
same,Potency ratio,[2],0.83
same,Change in blood pressure,[4],-73.7 delta mmHg
same,Change in blood pressure,[5],-54.3 delta mmHg
COc1ccc(C2Sc3cc(F)ccc3N(CCN(C)C)C(=O)C2OC(=O)c2ccc(C)cc2)cc1 (stereo not drawn),Half duration,[1],62 min
same,Potency ratio,[2],0.26
"COc1ccc(C2Sc3cc(Cl)ccc3N(CCN(C)C)C(=O)C2OC(C)=O)cc1.Cl (single isomer, unassigned; (-))",Half duration,[1],36 min
same,Potency ratio,[2],0.06
same,Increase in CBF,[3],<0.5 mL/min
same,Change in blood pressure,[4]; 30 mg/kg,-6 delta mmHg
same,Change in blood pressure,[5]; 30 mg/kg,-22.7 delta mmHg
"CCCCC(=O)OC1C(=O)N(CCN(C)C)c2ccc(Cl)cc2SC1c1ccc(OC)cc1 (single isomer, unassigned; (+))",Half duration,[1],42 min
same,Potency ratio,[2],0.67
same,Change in blood pressure,[4],-46 delta mmHg
same,Change in blood pressure,[5],-39 delta mmHg
"COc1ccc(C2Sc3cc(Cl)ccc3N(CCN(C)C)C(=O)C2O)cc1 (single isomer, unassigned; (-))",Half duration,[1],23 min
same,Potency ratio,[2],0.02
same,Increase in CBF,[3],<0.5 mL/min
same,Change in blood pressure,[4]; 30 mg/kg,1 delta mmHg
same,Change in blood pressure,[5]; 30 mg/kg,-20 delta mmHg
"COc1ccc(C2Sc3ccc(Cl)cc3N(CCN(C)C)C(=O)C2OC(C)=O)cc1.Cl (single isomer, unassigned; (+))",Half duration,[1],29 min
same,Potency ratio,[2],0.93
same,Increase in CBF,[3],>0.5 mL/min
"COc1ccc(C2Sc3cc(Cl)ccc3N(CCN(C)C)C(=O)C2OC(C)=O)cc1.Cl (single isomer, unassigned; (+))",Potency ratio,[2],1.7
same,Change in blood pressure,[4]; 30 mg/kg,-86 delta mmHg
same,Change in blood pressure,[5]; 30 mg/kg,-68 delta mmHg
COc1ccc(C2Sc3ccc(Cl)cc3N(CCN(C)C)C(=O)C2OC(C)=O)cc1.Cl (stereo in doubt; (-)-2ll),Half duration,[1],12 min
same,Potency ratio,[2],0.03
same,Increase in CBF,[3],<0.5 mL/min
CCOC(=O)OC1C(=O)N(CCN(C)C)c2ccc(F)cc2SC1c1ccc(OC)cc1 (stereo not drawn),Half duration,[1],33 min
same,Potency ratio,[2],0.16
same,Increase in CBF,[3],>0.5 mL/min
COc1ccc(C2Sc3cc(Cl)ccc3N(CCN(C)C)C(=O)C2O)cc1.Cl (stereo not drawn),Half duration,[1],39 min
same,Potency ratio,[2],0.76
same,Increase in CBF,[3],>0.5 mL/min
"COc1ccc(C2Sc3ccc(Cl)cc3N(CCN(C)C)C(=O)C2O)cc1 (single isomer, unassigned; (+))",Half duration,[1],24 min
same,Potency ratio,[2],0.17
same,Increase in CBF,[3],<0.5 mL/min
COc1ccc(C2Sc3c(F)cccc3N(CCN(C)C)C(=O)C2OC(C)=O)cc1.Cl (stereo not drawn),Half duration,[1],43 min
same,Potency ratio,[2],0.34
same,Increase in CBF,[3],>0.5 mL/min
same,Change in blood pressure,[4],-39 delta mmHg
same,Change in blood pressure,[5],-60.3 delta mmHg
"CCN(CC)CCN1C(=O)C(O)C(c2ccc(OC)cc2)Sc2cc(Cl)ccc21 (single isomer, unassigned; (+))",Half duration,[1],31 min
same,Potency ratio,[2],0.32
same,Increase in CBF,[3],>0.5 mL/min
CCN(C)CCN1C(=O)C(O)C(c2ccc(OC)cc2)Sc2cc(Cl)ccc21 (stereo not drawn),Half duration,[1],38 min
same,Potency ratio,[2],0.28
same,Increase in CBF,[3],>0.5 mL/min
same,Change in blood pressure,[4],-21.3 delta mmHg
same,Change in blood pressure,[5],-39.3 delta mmHg
"COc1ccc(C2Sc3c(Cl)cccc3N(CCN(C)C)C(=O)C2O)cc1 (single isomer, unassigned; (-))",Half duration,[1],21 min
same,Potency ratio,[2],0.02
same,Increase in CBF,[3],<0.5 mL/min
CCCN(C)CCN1C(=O)C(O)C(c2ccc(OC)cc2)Sc2cc(Cl)ccc21 (stereo not drawn),Half duration,[1],35 min
same,Potency ratio,[2],0.24
same,Increase in CBF,[3],>0.5 mL/min
same,Change in blood pressure,[4],-20 delta mmHg
same,Change in blood pressure,[5],-27.3 delta mmHg
"CCN(C)CCN1C(=O)C(OC)C(c2ccc(OC)cc2)Sc2cc(Cl)ccc21 (single isomer, unassigned; (+))",Half duration,[1],41 min
same,Potency ratio,[2],0.5
COc1ccc(C2Sc3cc(Cl)c(Cl)cc3N(CCN(C)C)C(=O)C2O)cc1.Cl (stereo not drawn),Half duration,[1],36 min
same,Potency ratio,[2],0.29
same,Increase in CBF,[3],>0.5 mL/min
C#CCN(C)CCN1C(=O)C(O)C(c2ccc(OC)cc2)Sc2cc(Cl)ccc21 (stereo not drawn),Half duration,[1],28 min
same,Potency ratio,[2],0.06
"CCCC(=O)OC1C(=O)N(CCN(C)C)c2ccc(Cl)cc2SC1c1ccc(OC)cc1 (single isomer, unassigned; (+))",Half duration,[1],41 min
same,Potency ratio,[2],0.8
same,Change in blood pressure,[4],-30 delta mmHg
same,Change in blood pressure,[5],-28 delta mmHg
COc1ccc(C2Sc3cc(F)ccc3N(CCN(C)C)C(=O)C2O)cc1.Cl (stereo not drawn),Half duration,[1],40 min
same,Potency ratio,[2],0.37
same,Increase in CBF,[3],>0.5 mL/min
"COc1ccc(C2Sc3cc(Cl)ccc3N(CCN(C)C)C(=O)C2OC(=O)c2ccc([N+](=O)[O-])cc2Cl)cc1 (single isomer, unassigned; (+))",Half duration,[1],118 min
same,Potency ratio,[2],0.08
same,Increase in CBF,[3],>0.5 mL/min
COc1ccc(C2Sc3cc(Cl)ccc3N(CCN(C)C)C(=O)C2OC(C)=O)cc1.Cl (stereo in doubt; 2w),Half duration,[1],31 min
same,Potency ratio,[2],0.01
